In ChEMBL document CHEMBL1800034, “A synthetic 7,8-dihydroxyflavone derivative promotes neurogenesis and exhibits potent antidepressant effect” (J Med Chem, 2010):
Active and inactive are the calls of the source. The calls are words filed in the database; no cut-off is given here.

Columns and labels:
[1] = system: Mus musculus; experiment: Toxicity in C57BL/6J mouse assessed as pathological changes in kidney at 5 mg/kg, po for 3 weeks; assay type: organism-based; design: dose 5 mg/kg, route oral; settings: in vivo, 504 h
How it was run: (§1)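 Mice were dosed orally at 5 mg/kg for 3 weeks, with saline-treated controls. Major organs were examined for pathological changes, and a complete blood count was done.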

[2] = molecular target: BDNF/NT-3 growth factors receptor (Rattus norvegicus) (UniProt Q63604); experiment: Agonist activity at TrkB in E17 rat primary rat cortical neurons assessed as AKT phosphorylation at Ser 473 after 15 mins by titration assay; assay type: functional
How it was run: (§2)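 Primary cortical neurons were incubated with graded concentrations, starting at 10 nM, for 15 min. Phospho-Akt Ser473 was measured by sandwich ELISA on 20 µg of lysate. Data come from 2 replicated experiment sets, given as mean ± SEM. Comparisons used one-way ANOVA against control and Student's t-test between compounds.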

[3] = system: Mus musculus; experiment: Agonist activity at TrkA in C57BL/6J mouse brain lysate assessed as TrkA phosphorylation at Y794 at 5 mg/kg, po administered for 21 days by immunoblotting; assay type: functional, organism-based; design: dose 5 mg/kg
How it was run: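 Adult male C57BL/6J mice, 8 per group, dosed orally by gavage once daily for 21 days; saline was the vehicle. Brain lysates were immunoblotted with anti-p-TrkA 794 and anti-p-TrkB 817.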

[4] = molecular target: BDNF/NT-3 growth factors receptor (Rattus norvegicus) (UniProt Q63604); experiment: Agonist activity at TrkB in E17 rat primary cortical neurons at 500 nM after 10 mins by immunoblotting; assay type: functional, cell-based; settings: Cerebral cortex neuron
How it was run: (§3)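 Rat primary cortical neurons were exposed to 500 nM compound for various times between 5 and 180 min. Lysates were immunoblotted for TrkB, Akt and MAPK phosphorylation.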

[5] = system: HEK293; experiment: Cytotoxicity against human HEK293 cells assessed as cell death at 50 to 50000 nM after 24 hrs by LDH assay; assay type: cell-based; settings: hek293, 24 h, 50 µM
[6] = system: Mus musculus; experiment: Antidepressant activity in C57BL/6J mouse assessed as decrease in immobility at 5 mg/kg, po administered for 21 days measured last 4 mins of total 6 mins observation time by forced swim test; assay type: functional, organism-based; design: dose 5 mg/kg
How it was run: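 Male C57BL/6J mice, 2–3 months old, were gavaged with saline or compound at 5 mg/kg for 21 days. Mice were acclimated to the test room for 2 days. There was no pre-swim. Each mouse swam for 6 min in a 16 cm cylinder of water 14 cm deep at 24 °C. Immobility was scored blind over the last 4 min; mean ± SEM, ANOVA.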

[7] = system: Mus musculus; experiment: Agonist activity at TrkB in C57BL/6J mouse brain assessed as MAPK phosphorylation at 1 mg/kg, po after 1 to 16 hrs by immunoblotting; assay type: functional, organism-based; design: dose 1 mg/kg
How it was run: (§4)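 C57BL/6J mice got a single oral dose of 1 mg/kg. Brains were collected at several time points, about 1 to 16 h after dosing. Lysates were immunoblotted for TrkB phosphorylation and for downstream Akt and MAPK phosphorylation.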

[8] = system: Mus musculus; experiment: Induction of neurogenesis in C57BL/6J mouse hippocampus dentate gyrus assessed as progenitor cell proliferation at 5 mg/kg, po administered for 21 days by DAPI and BrdU staining based fluorescence microscopy; assay type: functional, organism-based; design: dose 5 mg/kg
How it was run: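 Adult male C57BL/6J mice were gavaged at 5 mg/kg for 21 days and then given BrdU at 50 mg/kg i.p. Mice were perfused with 4% paraformaldehyde 2 h later. Paraffin sections had citrate antigen retrieval and 2 N HCl treatment, then were stained with anti-BrdU-FITC at 4 °C for 16 h and with DAPI. BrdU-positive cells in the dentate gyrus were counted by fluorescence microscopy.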

[9] = system: Mus musculus; experiment: Toxicity in C57BL/6J mouse assessed as pathological changes in spleen at 5 mg/kg, po for 3 weeks; assay type: organism-based; design: dose 5 mg/kg, route oral; settings: in vivo, 504 h; how it was run: as §1
[10] = system: HEK293; experiment: Cytotoxicity against human HEK293 cells assessed as inhibition of cell proliferation at up to 50 uM by MTT assay; assay type: cell-based
[11] = system: Mus musculus; experiment: Toxicity in C57BL/6J mouse assessed as pathological changes in muscle at 5 mg/kg, po for 3 weeks; assay type: organism-based, Muscle tissue; design: dose 5 mg/kg, route oral; settings: in vivo, 504 h; how it was run: as §1
[12] = molecular target: BDNF/NT-3 growth factors receptor (Rattus norvegicus) (UniProt Q63604); experiment: Agonist activity at TrkB in E17 rat primary cortical neurons at 500 nM after 5 mins by immunoblotting; assay type: functional, cell-based; settings: Cerebral cortex neuron; how it was run: as §3
[13] = system: Mus musculus; experiment: Toxicity in C57BL/6J mouse assessed as pathological changes in hippocampus at 5 mg/kg, po for 3 weeks; assay type: organism-based; design: dose 5 mg/kg, route oral; settings: in vivo, 504 h; how it was run: as §1
[14] = system: Mus musculus; experiment: Antidepressant activity in TrkB F616A knock in mouse assessed as reduction of immobility time at 5 mg/kg, po administered for 21 days by forced swim test assay in presence of TrkB F616A inhibitor 1NMPP1; assay type: functional, organism-based; design: dose 5 mg/kg
[15] = molecular target: BDNF/NT-3 growth factors receptor (Rattus norvegicus) (UniProt Q63604); experiment: Agonist activity at TrkB in E17 rat primary cortical neurons at 500 nM after 30 to 180 mins by immunoblotting; assay type: functional, cell-based; settings: Cerebral cortex neuron; how it was run: as §3
[16] = system: Mus musculus; experiment: Agonist activity at TrkB in C57BL/6J mouse brain assessed as TrkB 706 phosphorylation at 1 mg/kg, po at 1 hr by immunoblotting; assay type: functional, organism-based; design: dose 1 mg/kg; how it was run: as §4
[17] = molecular target: BDNF/NT-3 growth factors receptor (Rattus norvegicus) (UniProt Q63604); experiment: Agonist activity at TrkB in E17 rat primary rat cortical neurons assessed as AKT phosphorylation at Ser 473 at 10 nM after 15 mins by titration assay; assay type: functional; how it was run: as §2
[18] = system: Mus musculus; experiment: Toxicity in C57BL/6J mouse assessed as pathological changes in intestine at 5 mg/kg, po for 3 weeks; assay type: organism-based; design: dose 5 mg/kg, route oral; settings: in vivo, 504 h; how it was run: as §1
[19] = system: Mus musculus; experiment: Toxicity in C57BL/6J mouse assessed as pathological changes in heart at 5 mg/kg, po for 3 weeks; assay type: organism-based; design: dose 5 mg/kg, route oral; settings: in vivo, 504 h; how it was run: as §1
[20] = system: Mus musculus; experiment: Toxicity in C57BL/6J mouse assessed as pathological changes in lungs at 5 mg/kg, po for 3 weeks; assay type: organism-based; design: dose 5 mg/kg, route oral; settings: in vivo, 504 h; how it was run: as §1
[21] = system: Mus musculus; experiment: Agonist activity at TrkB in C57BL/6J mouse brain assessed as TrkB 706 phosphorylation at 1 mg/kg, po after 4 hrs by immunoblotting; assay type: functional, organism-based; design: dose 1 mg/kg; how it was run: as §4
[22] = system: Mus musculus; experiment: Agonist activity at TrkB in C57BL/6J mouse brain assessed as AKT phosphorylation at Ser473 at 1 mg/kg, po after 1 to 16 hrs by immunoblotting; assay type: functional, organism-based; design: dose 1 mg/kg; how it was run: as §4
[23] = Cytotoxicity at E17 rat primary cortical neurons assessed as cell death at 5 uM by LDH assay; assay type: cell-based; settings: cerebral cortex neuron
[24] = molecular target: BDNF/NT-3 growth factors receptor (Rattus norvegicus) (UniProt Q63604); experiment: Agonist activity at TrkB in E17 rat primary cortical neurons assessed as MAPK phosphorylation at 500 nM by ELISA; settings: Cerebral cortex neuron
[25] = system: Mus musculus; experiment: Agonist activity at TrkB in C57BL/6J mouse brain assessed as AKT phosphorylation at 1 mg/kg, po after 1 to 16 hrs by immunoblotting; assay type: functional, organism-based; design: dose 1 mg/kg; how it was run: as §4
[26] = molecular target: BDNF/NT-3 growth factors receptor (Rattus norvegicus) (UniProt Q63604); experiment: Agonist activity at TrkB in E17 rat primary cortical neurons assessed as AKT phosphorylation at S473 at 500 nM by ELISA; settings: Cerebral cortex neuron
[27] = molecular target: BDNF/NT-3 growth factors receptor (Rattus norvegicus) (UniProt Q63604); experiment: Agonist activity at TrkB in E17 rat primary rat cortical neurons assessed as AKT phosphorylation at Ser 473 at 10 to 50 nM after 15 mins by titration assay; assay type: functional; how it was run: as §2
[28] = molecular target: BDNF/NT-3 growth factors receptor (Rattus norvegicus) (UniProt Q63604); experiment: Agonist activity at TrkB in E17 rat primary rat cortical neurons assessed as AKT phosphorylation at Ser 473 at 500 nM after 15 mins by ELISA; assay type: functional

Sequence of BDNF/NT-3 growth factors receptor (Rattus norvegicus) (Q63604 whole entry): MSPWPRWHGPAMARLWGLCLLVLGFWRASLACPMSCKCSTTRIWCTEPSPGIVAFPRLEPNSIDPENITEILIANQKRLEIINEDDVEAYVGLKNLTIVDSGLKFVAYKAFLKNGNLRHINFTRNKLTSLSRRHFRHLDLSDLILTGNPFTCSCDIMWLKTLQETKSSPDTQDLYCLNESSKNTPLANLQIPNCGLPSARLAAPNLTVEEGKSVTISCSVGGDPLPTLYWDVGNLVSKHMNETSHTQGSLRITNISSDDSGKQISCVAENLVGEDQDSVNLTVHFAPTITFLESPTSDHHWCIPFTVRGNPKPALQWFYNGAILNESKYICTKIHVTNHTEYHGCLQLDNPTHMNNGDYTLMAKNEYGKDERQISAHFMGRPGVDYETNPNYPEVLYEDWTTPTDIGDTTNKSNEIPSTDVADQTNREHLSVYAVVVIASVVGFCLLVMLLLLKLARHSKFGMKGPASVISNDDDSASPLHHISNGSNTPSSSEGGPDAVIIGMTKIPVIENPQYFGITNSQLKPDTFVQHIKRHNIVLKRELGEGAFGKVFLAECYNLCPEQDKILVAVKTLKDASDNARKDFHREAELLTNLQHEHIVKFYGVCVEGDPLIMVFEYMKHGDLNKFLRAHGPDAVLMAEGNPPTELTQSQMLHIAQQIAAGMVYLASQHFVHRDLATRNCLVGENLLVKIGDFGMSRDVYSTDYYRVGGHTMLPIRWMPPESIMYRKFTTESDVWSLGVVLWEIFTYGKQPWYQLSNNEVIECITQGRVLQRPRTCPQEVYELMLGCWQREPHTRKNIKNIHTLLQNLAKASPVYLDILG

Activity [2]: Dose-dependent effect
Activity [4]: Active
Activity [12]: Active
Activity [15]: inactive
Activity [17]: Active
Activity [24]: Active
Activity [26]: Active
Activity [27]: Active
Activity [28]: Active
Compound: CN(C)c1ccc(-c2cc(=O)c3ccc(O)c(O)c3o2)cc1
Activity [1]: Non-toxic
Activity [3]: inactive
Activity [5]: Non-toxic
Activity [6]: Active
Activity [7]: Active
Activity [8]: Active
Activity [9]: Non-toxic
Activity [10]: Non-toxic
Activity [11]: Non-toxic
Activity [13]: Non-toxic
Activity [14]: inactive
Activity [16]: Active
Activity [18]: Non-toxic
Activity [19]: Non-toxic
Activity [20]: Non-toxic
Activity [21]: Active
Activity [22]: Active
Activity [23]: Non-toxic
Activity [25]: Active
